According to ChEMBL document CHEMBL3227960, “Inhibition of uptake of catecholamines by benzylamine derivatives” (J Med Chem, 1979):

Tests used:
[1] = Inhibition of [3H]norepinephrine reuptake at NET in Sprague-Dawley rat brain cortical synaptosomes incubated for 5 mins prior to [3H]norepinephrine addition measured after 3 mins by scintillation counting analysis; assay type: subcellular; conditions: read-out: I50
Procedure, shortened: (§1)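 Crude P2 synaptosomes from male Sprague-Dawley rat striatum (dopamine) or cerebral cortex (norepinephrine), prepared at 0 °C in 0.32 M sucrose. Tritiated substrate 0.1 μM, 37 °C. Uptake quenched with cold saline plus 100 μM unlabelled substrate, then filtered. 0 °C blanks subtracted. Three inhibitor concentrations, each in triplicate. I50 taken where A0/A1 = 2, by linear regression against concentration.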

[2] = molecular target: Sodium-dependent dopamine transporter (Rattus norvegicus, UniProt P23977); assay: Inhibition of [3H]dopamine reuptake at DAT in Sprague-Dawley rat brain striatal synaptosomes incubated for 5 mins prior to [3H]dopamine addition measured after 3 mins by scintillation counting analysis; assay type: subcellular; conditions: read-out: I50; procedure, shortened: as §1
Sodium-dependent dopamine transporter, sequence (P23977 whole entry): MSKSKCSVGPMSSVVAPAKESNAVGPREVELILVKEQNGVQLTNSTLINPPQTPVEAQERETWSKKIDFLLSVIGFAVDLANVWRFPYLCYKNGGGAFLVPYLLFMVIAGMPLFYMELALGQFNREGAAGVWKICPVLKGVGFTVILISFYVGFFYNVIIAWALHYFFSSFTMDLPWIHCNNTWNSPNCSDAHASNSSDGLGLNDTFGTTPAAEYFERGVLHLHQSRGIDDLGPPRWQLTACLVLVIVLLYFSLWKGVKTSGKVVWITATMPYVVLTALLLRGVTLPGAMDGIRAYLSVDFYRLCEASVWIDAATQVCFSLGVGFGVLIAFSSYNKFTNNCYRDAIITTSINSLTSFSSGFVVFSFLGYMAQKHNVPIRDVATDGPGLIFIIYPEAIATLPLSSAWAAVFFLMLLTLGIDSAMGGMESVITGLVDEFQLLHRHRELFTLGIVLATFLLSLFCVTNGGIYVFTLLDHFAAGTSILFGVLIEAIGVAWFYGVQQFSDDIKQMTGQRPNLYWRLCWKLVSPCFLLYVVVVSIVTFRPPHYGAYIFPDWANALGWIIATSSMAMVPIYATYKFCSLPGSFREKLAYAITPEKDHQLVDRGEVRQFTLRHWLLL

| Compound | IC50 [1] | IC50 [2] |
| --- | --- | --- |
| CCN(CCCl)Cc1ccccc1Br | 0.05 µM | 5.87 µM |
| ClCCNCc1ccccc1Br | 50.2 µM | 326 µM |
| CCN(CCO)Cc1ccccc1Br | 78 µM | 640 µM |
| CCN(CCO)Cc1ccccc1C | 137 µM | 1050 µM |
| CCN(CCCl)Cc1cccc(C)c1 | 0.77 µM | 28.6 µM |
| CCN(CCO)Cc1cccc(C)c1 | 49 µM | 250 µM |
| CCN(CCCl)Cc1ccc(C)cc1 | 3.05 µM | 78.4 µM |
| CCN(CCCl)Cc1ccccc1OC | 31.1 µM | 303 µM |
| CCN(CCCl)Cc1cccc(OC)c1 | 23.2 µM | 127 µM |
| CCN(CCCl)Cc1ccc(OC)cc1 | 29.8 µM | 147 µM |
